Laboratory results from ChEMBL document CHEMBL1129565, “Selective inhibitors of monoamine oxidase. 3. Structure-activity relationship of tricyclics bearing imidazoline, oxadiazole, or tetrazole groups” (J Med Chem, 1996).
pIC50: −log10 of the molar value. One block for each compound: values may come before it.

Legend:
[1] = target: T1, Amine oxidase [flavin-containing] A (Rattus norvegicus, UniProt P21396); assay: Inhibitory activity against Monoamine oxidase A at 1 uM
T1 sequence (P21396 whole entry): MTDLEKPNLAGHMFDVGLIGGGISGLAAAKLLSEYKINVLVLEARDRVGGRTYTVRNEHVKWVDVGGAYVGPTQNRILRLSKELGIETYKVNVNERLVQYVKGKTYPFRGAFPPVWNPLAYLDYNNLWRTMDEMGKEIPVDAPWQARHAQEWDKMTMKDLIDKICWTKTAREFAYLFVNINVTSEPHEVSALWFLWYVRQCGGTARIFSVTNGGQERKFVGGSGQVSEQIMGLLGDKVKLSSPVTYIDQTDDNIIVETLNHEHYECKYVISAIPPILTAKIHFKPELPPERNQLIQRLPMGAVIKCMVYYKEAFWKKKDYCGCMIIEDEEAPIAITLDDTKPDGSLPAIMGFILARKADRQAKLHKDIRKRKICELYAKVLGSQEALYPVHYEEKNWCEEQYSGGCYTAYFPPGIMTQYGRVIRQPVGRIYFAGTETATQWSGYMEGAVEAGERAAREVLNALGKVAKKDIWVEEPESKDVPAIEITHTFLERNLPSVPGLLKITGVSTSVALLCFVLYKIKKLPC
Summary of the method: (§1)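 Rat brain mitochondrial MAO extract preincubated with inhibitor 15 min at 37 °C in 50 mM potassium phosphate pH 7.4. [3H]serotonin added at 0.2 μM final, then 20 min incubation. Pargyline 2 mM blanks. Stopped with HCl, products extracted into ethyl acetate/toluene and counted radiometrically. Triplicates; IC50 from mean % inhibition vs log concentration.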

[2] = target: T1, Amine oxidase [flavin-containing] A; assay: Inhibitory concentration against rat brain mitochondrial monoamine oxidase A; summary of the method: as §1
[3] = target: T1, Amine oxidase [flavin-containing] A; assay: Inhibition of the enzyme Monoamine oxidase A which was not completely reverserved after 24 hr of dialysis
Summary of the method: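 Reversibility: MAO extract preincubated with or without inhibitor 15 min at 37 °C, in duplicate, then dialysed 24 h at 4 °C with shaking against 0.1 M potassium phosphate pH 7.4, 5% sucrose, 1 mM dithiothreitol, buffer changed ca. 3 and 19 h. Undialysed portions held at 4 °C; both assayed together for MAO activity.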

[4] = target: T2, Amine oxidase [flavin-containing] B (Rattus norvegicus, UniProt P19643); assay: Inhibitory activity against rat brain mitochondrial Monoamine oxidase B at 0.003 uM
T2 sequence (P19643 whole entry): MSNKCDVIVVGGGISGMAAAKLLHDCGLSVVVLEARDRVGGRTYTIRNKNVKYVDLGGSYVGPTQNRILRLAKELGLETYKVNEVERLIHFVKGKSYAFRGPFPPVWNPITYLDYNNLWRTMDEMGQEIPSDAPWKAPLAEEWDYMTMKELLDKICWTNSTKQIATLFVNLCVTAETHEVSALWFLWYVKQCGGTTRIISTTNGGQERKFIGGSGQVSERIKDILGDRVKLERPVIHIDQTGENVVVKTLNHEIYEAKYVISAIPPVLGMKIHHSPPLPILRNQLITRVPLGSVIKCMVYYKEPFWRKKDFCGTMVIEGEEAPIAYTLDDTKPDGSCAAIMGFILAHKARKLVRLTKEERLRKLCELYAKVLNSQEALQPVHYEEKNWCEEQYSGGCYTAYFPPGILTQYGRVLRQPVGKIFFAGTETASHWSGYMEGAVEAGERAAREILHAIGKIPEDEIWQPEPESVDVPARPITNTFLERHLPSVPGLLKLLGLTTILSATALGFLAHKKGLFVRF
Summary of the method: as §1, with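 “[14C]phenethylamine” for “[3H]serotonin”, “10” for “0.2”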

[5] = target: T2, Amine oxidase [flavin-containing] B; assay: Inhibitory activity against rat brain mitochondrial Monoamine oxidase B; NS=not significant at 0.001 uM
Summary of the method: as §1, with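 “[14C]phenethylamine” for “[3H]serotonin”, “10” for “0.2”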

[6] = target: T1, Amine oxidase [flavin-containing] A; assay: Inhibitory concentration against Monoamine oxidase A
Summary of the method: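 Rat brain mitochondrial MAO extract was preincubated ± inhibitor 15 min at 37 °C in 50 mM potassium phosphate (pH 7.4), then given [3H]serotonin at 0.2 μM final for 20 min. Blanks contained 2 mM pargyline. Products went into ethyl acetate/toluene for scintillation counting. Triplicates per concentration; IC50 extrapolated from mean % inhibition vs log concentration plots.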

[7] = target: T2, Amine oxidase [flavin-containing] B; assay: Inhibitory activity against Monoamine oxidase B at 1 uM
Summary of the method: as §1, with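 “[14C]phenethylamine” for “[3H]serotonin”, “10” for “0.2”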

[8] = target: T2, Amine oxidase [flavin-containing] B; assay: Inhibitory activity against rat brain mitochondrial Monoamine oxidase B at 0.03 uM
Summary of the method: as §1, with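 “[14C]phenethylamine” for “[3H]serotonin”, “10” for “0.2”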

[9] = target: T2, Amine oxidase [flavin-containing] B; assay: Inhibitory activity against rat brain mitochondrial Monoamine oxidase B at 3 uM
Summary of the method: as §1, with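 “[14C]phenethylamine” for “[3H]serotonin”, “10” for “0.2”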

[10] = target: T1, Amine oxidase [flavin-containing] A; assay: Inhibitory concentration against rat brain mitochondrial Monoamine oxidase A at 3 uM; summary of the method: as §1
[11] = target: T2, Amine oxidase [flavin-containing] B; assay: Inhibitory activity against rat brain mitochondrial Monoamine oxidase B at 0.5 uM
Summary of the method: as §1, with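 “[14C]phenethylamine” for “[3H]serotonin”, “10” for “0.2”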

[12] = target: T1, Amine oxidase [flavin-containing] A; assay: Inhibition of the enzyme Monoamine oxidase A which was not completely reverserved after 24 hr of dialysis after 25 mg/kg po administration *; type: organism-based; parameters: dose 25 mg/kg, route oral; conditions: in vivo
[13] = target: T2, Amine oxidase [flavin-containing] B; assay: Inhibitory activity against rat brain mitochondrial Monoamine oxidase B; NS=not significant ta 1 uM
Summary of the method: as §1, with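 “[14C]phenethylamine” for “[3H]serotonin”, “10” for “0.2”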

[14] = target: T2, Amine oxidase [flavin-containing] B; assay: Inhibitory activity against rat brain mitochondrial Monoamine oxidase B at 50 uM
Summary of the method: as §1, with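 “[14C]phenethylamine” for “[3H]serotonin”, “10” for “0.2”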

[15] = target: T2, Amine oxidase [flavin-containing] B; assay: Inhibitory activity against rat brain mitochondrial Monoamine oxidase B at 0.2 uM
Summary of the method: as §1, with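 “[14C]phenethylamine” for “[3H]serotonin”, “10” for “0.2”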

[16] = target: T2, Amine oxidase [flavin-containing] B; assay: Inhibitory activity against rat brain mitochondrial Monoamine oxidase B 0.1(uM)
Summary of the method: as §1, with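 “[14C]phenethylamine” for “[3H]serotonin”, “10” for “0.2”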

[17] = target: T1, Amine oxidase [flavin-containing] A; assay: Inhibition of the enzyme MAO A which was not completely reverserved after 24 hr of dialysis after po administration to rat (brain); type: organism-based; conditions: in vivo
[18] = target: T1, Amine oxidase [flavin-containing] A; assay: Inhibitory concentration against rat brain mitochondrial Monoamine oxidase A at <5 uM; summary of the method: as §1
[19] = target: T2, Amine oxidase [flavin-containing] B; assay: Inhibitory activity against rat brain mitochondrial Monoamine oxidase B
Summary of the method: as §1, with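 “[14C]phenethylamine” for “[3H]serotonin”, “10” for “0.2”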

[20] = target: T1, Amine oxidase [flavin-containing] A; assay: Inhibitory activity against rat brain mitochondrial Monoamine oxidase A (Expt 2)
[21] = target: T1, Amine oxidase [flavin-containing] A; assay: Inhibitory concentration against rat brain mitochondrial Monoamine oxidase A (Expt 1); summary of the method: as §1
[22] = target: T2, Amine oxidase [flavin-containing] B; assay: Inhibitory activity against rat brain mitochondrial Monoamine oxidase B;NS=not significant at 0.1 uM
Summary of the method: as §1, with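 “[14C]phenethylamine” for “[3H]serotonin”, “10” for “0.2”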

[23] = target: T1, Amine oxidase [flavin-containing] A; assay: Inhibition of the enzyme Monoamine oxidase A which was not completely reverserved after 24 hr of dialysis after 20 mg/kg po administration; type: organism-based; parameters: dose 20 mg/kg, route oral; conditions: in vivo
[24] = target: T2, Amine oxidase [flavin-containing] B; assay: Inhibitory activity against Monoamine oxidase B; NS=not significant at 0.001 uM
Summary of the method: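 Rat brain mitochondrial MAO extract preincubated with or without inhibitor 15 min at 37 °C in 50 mM potassium phosphate, pH 7.4. [14C]phenethylamine was then added to 10 μM final and incubated 20 min. Blanks contained 2 mM pargyline. Products were extracted into ethyl acetate/toluene and counted by scintillation. Triplicates at each inhibitor concentration; mean percent inhibition.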

[25] = target: T2, Amine oxidase [flavin-containing] B; assay: Inhibitory activity against rat brain mitochondrial Monoamine oxidase B;NS=not significant at 1 uM
Summary of the method: as §1, with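 “[14C]phenethylamine” for “[3H]serotonin”, “10” for “0.2”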

[26] = target: T2, Amine oxidase [flavin-containing] B; assay: Inhibitory activity against rat brain mitochondrial Monoamine oxidase B at 0.0 uM
Summary of the method: as §1, with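 “[14C]phenethylamine” for “[3H]serotonin”, “10” for “0.2”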

[27] = target: T2, Amine oxidase [flavin-containing] B; assay: Inhibitory activity against rat brain mitochondrial Monoamine oxidase B; NS=not significant at 1 uM
Summary of the method: as §1, with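 “[14C]phenethylamine” for “[3H]serotonin”, “10” for “0.2”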

[28] = target: T1, Amine oxidase [flavin-containing] A; assay: Inhibitory concentration against rat brain mitochondrial Monoamine oxidase A at 0.5 uM; summary of the method: as §1
[29] = target: T2, Amine oxidase [flavin-containing] B; assay: Inhibitory activity against rat brain mitochondrial Monoamine oxidase B at 0.1 uM
Summary of the method: as §1, with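 “[14C]phenethylamine” for “[3H]serotonin”, “10” for “0.2”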

SMILES: c1ccc2c(c1)cc(C1=NCCN1)c1ccccc12
inhibition at 1 µM [1]: 30%

SMILES: CCCOc1ccc2c(c1)C(=O)c1ccc(-c3nnn(C)n3)cc1S2(=O)=O
pIC50 [2]: 8.70
Reversible [3]: 0%
inhibition at 0.003 µM [4]: -13%

SMILES: c1ccc2c(c1)Sc1ccc(C3=NCCN3)cc1S2
pIC50 [6]: 6.52
inhibition at 1 µM [7]: 31%

SMILES: CN(C)c1ccc2c(c1)C(=O)c1ccc(C3=NCCN3)cc1S2(=O)=O
pIC50 [2]: 7.70
Reversible [3]: 21%
inhibition at 0.03 µM [8]: 8%

SMILES: O=C1c2cc(N3CCSCC3)ccc2S(=O)(=O)c2cc(C3=NCCN3)ccc21
pIC50 [2]: 7.70
inhibition at 0.2 µM [15]: 10%

SMILES: O=S1(=O)c2cc(C3=NCCN3)ccc2Oc2ccc(C3=NCCN3)cc21
% inhibition [16]: 5%

SMILES: CCCOc1ccc2c(c1)C(=O)c1ccc(C3=NCCN3)cc1S2(=O)=O
pIC50 [20]: 8.05
pIC50 [21]: 7.40
Reversible [3]: 2%
IC50 [22]: Not Active

SMILES: Cc1nnc(-c2ccc3c(c2)OOc2ccccc2C3=O)o1
pIC50 [6]: 8.70
Reversible [23]: 12%
Inhibition [24]: Not Active

SMILES: CC(C)(C)c1ccc2c(c1)C(=O)c1ccc(C3=NCCN3)cc1S2(=O)=O
pIC50 [2]: 6.10
Reversible [3]: 56%
IC50 [27]: Not Active

Continued, values first:

pIC50 [2]: 8.70
Reversible [3]: 10%
IC50 [5]: Not Active
SMILES: Cc1ccc2c(c1)C(=O)c1ccc(-c3nnc(C)o3)cc1S2(=O)=O

inhibition at 3 µM [9]: 38%
inhibition at 3 µM [10]: 33%
SMILES: c1ccc2c(c1)[nH]c1cc(C3=NCCN3)ccc12

pIC50 [2]: 7.10
inhibition at 0.5 µM [11]: 23%
SMILES: COc1nc(-c2ccc3c(c2)S(=O)(=O)c2ccccc2C3=O)no1

pIC50 [2]: 8.70
Reversible [12]: 33%
IC50 [13]: Not Active
SMILES: Cc1nnc(-c2ccc3c(c2)S(=O)(=O)c2ccccc2C3=O)o1

pIC50 [2]: 8.70
inhibition at 50 µM [14]: 10%
SMILES: Cn1nnc(-c2ccc3c(c2)S(=O)(=O)c2ccccc2O3)n1

pIC50 [2]: 7.15
Reversible [17]: 60%
inhibition at 0.2 µM [15]: 3%
SMILES: O=C1c2cc(Cl)ccc2S(=O)(=O)c2cc(C3=NCCN3)ccc21

Inhibition [18]: 44%
Inhibition [19]: 10%
SMILES: O=C1c2ccccc2S(=O)(=O)c2cc(-c3ncc[nH]3)ccc21

pIC50 [2]: 7.40
IC50 [25]: Not Active
SMILES: O=C1c2cc(NCCO)ccc2S(=O)(=O)c2cc(C3=NCCN3)ccc21

pIC50 [2]: 7.70
Reversible [3]: 0%
Inhibition [26]: 4%
SMILES: CCCNc1ccc2c(c1)C(=O)c1ccc(C3=NCCN3)cc1S2(=O)=O

inhibition at 0.5 µM [28]: 7%
inhibition at 0.1 µM [29]: 7%
SMILES: O=C1c2ccccc2S(=O)(=O)c2cc(-c3nnc(C(F)(F)F)o3)ccc21
